Assay results: ChEMBL document CHEMBL2040727, “Substituted thiazoles VI. Synthesis and antitumor activity of new 2-acetamido- and 2 or 3-propanamido-thiazole analogs” (2012)

How the values were obtained:
Format in all cases: functional
NCI-H322M = assay: Growth inhibition of human NCI-H322M cells at 10 uM after 48 hrs by coulter counter analysis; conditions: read-out: GI
In short: (§1)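 Single-dose NCI 60-line panel screen of test compounds. Cells grown in RPMI 1640 with 10% FBS. Compounds dissolved in DMSO, then diluted in phosphate buffer saline (final DMSO below 1%). Wells run in duplicate at 6 × 10⁴ cells/ml. Controls held PBS and DMSO at matching dilutions. Incubation 48 h at 37 °C under humidified 5% CO2. Cells diluted tenfold in saline and counted by Coulter counter. Percent growth inhibition taken from mean-graph of treated-cell growth.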

T47D = assay: Growth inhibition of human T47D cells at 10 uM after 48 hrs by coulter counter analysis; conditions: read-out: GI
In short: (§2)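 Single-dose screen in the NCI 60 cell line panel. Cells grown in RPMI 1640 with 10% FBS. Compounds dissolved in DMSO and diluted in phosphate buffered saline, final DMSO under 1%. Duplicate wells seeded from culture at 6 × 10⁴ cells/ml. Incubated 48 h at 37 °C, humidified, 5% CO2. Cells diluted tenfold in saline and Coulter-counted. Percent growth inhibition computed against PBS/DMSO controls.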

UACC-257 = assay: Growth inhibition of human UACC257 cells at 10 uM after 48 hrs by coulter counter analysis; conditions: UACC-257, 48 h, read-out: GI; in short: as §2
SK-MEL-5 = assay: Growth inhibition of human SK-MEL-5 cells at 10 uM after 48 hrs by coulter counter analysis; conditions: SK-MEL-5, 48 h, read-out: GI; in short: as §1
ACHN = assay: Growth inhibition of human ACHN cells at 10 uM after 48 hrs by coulter counter analysis; conditions: read-out: GI; in short: as §1
EKVX = assay: Growth inhibition of human EKVX cells at 10 uM after 48 hrs by coulter counter analysis; conditions: read-out: GI; in short: as §1
NCI-H522 = assay: Growth inhibition of human NCI-H522 cells at 10 uM after 48 hrs by coulter counter analysis; conditions: NCI-H522, 48 h, read-out: GI; in short: as §1
UACC-62 = assay: Growth inhibition of human UACC62 cells at 10 uM after 48 hrs by coulter counter analysis; conditions: UACC-62, 48 h, read-out: GI; in short: as §2
NCI-H23 = assay: Growth inhibition of human NCI-H23 cells at 10 uM after 48 hrs by coulter counter analysis; conditions: NCI-H23, 48 h, read-out: GI; in short: as §1
TK-10 = assay: Growth inhibition of human TK10 cells at 10 uM after 48 hrs by coulter counter analysis; conditions: TK-10, 48 h, read-out: GI; in short: as §2
KM12 = assay: Growth inhibition of human KM12 cells at 10 uM after 48 hrs by coulter counter analysis; conditions: KM12, 48 h, read-out: GI; in short: as §1
SNB-75 = assay: Growth inhibition of human SNB75 cells at 10 uM after 48 hrs by coulter counter analysis; conditions: SNB-75, 48 h, read-out: GI; in short: as §2
OVCAR-4 = assay: Growth inhibition of human OVCAR4 cells at 10 uM after 48 hrs by coulter counter analysis; conditions: OVCAR-4, 48 h, read-out: GI; in short: as §1
SR = assay: Growth inhibition of human SR cells at 10 uM after 48 hrs by coulter counter analysis; conditions: read-out: GI; in short: as §2
SK-MEL-2 = assay: Growth inhibition of human SK-MEL-2 cells at 10 uM after 48 hrs by coulter counter analysis; conditions: SK-MEL-2, 48 h, read-out: GI; in short: as §1
OVCAR-8 = assay: Growth inhibition of human OVCAR8 cells at 10 uM after 48 hrs by coulter counter analysis; conditions: OVCAR-8, 48 h, read-out: GI; in short: as §1
SK-OV-3 = assay: Growth inhibition of human SKOV3 cells at 10 uM after 48 hrs by coulter counter analysis; conditions: SK-OV-3, 48 h, read-out: GI; in short: as §1
MCF7 = assay: Growth inhibition of human MCF7 cells at 10 uM after 48 hrs by coulter counter analysis; conditions: MCF7, 48 h, read-out: GI; in short: as §1
HCT-116 = assay: Growth inhibition of human HCT116 cells at 10 uM after 48 hrs by coulter counter analysis; conditions: HCT-116, 48 h, read-out: GI; in short: as §1
NCI-H226 = assay: Growth inhibition of human NCI-H226 cells at 10 uM after 48 hrs by coulter counter analysis; conditions: NCI-H226, 48 h, read-out: GI; in short: as §1
MOLT-4 = assay: Growth inhibition of human MOLT4 cells at 10 uM after 48 hrs by coulter counter analysis; conditions: MOLT-4, 48 h, read-out: GI; in short: as §1
HOP-62 = assay: Growth inhibition of human HOP62 cells at 10 uM after 48 hrs by coulter counter analysis; conditions: HOP-62, 48 h, read-out: GI; in short: as §1
SF-295 = assay: Growth inhibition of human SF295 cells at 10 uM after 48 hrs by coulter counter analysis; conditions: SF-295, 48 h, read-out: GI; in short: as §1
MDA-MB-435 = assay: Growth inhibition of human MDA-MB-435 cells at 10 uM after 48 hrs by coulter counter analysis; conditions: MDA-MB-435, 48 h, read-out: GI; in short: as §1
MDA-MB-231 = assay: Growth inhibition of human MDA-MB-231 cells at 10 uM after 48 hrs by coulter counter analysis; conditions: MDA-MB-231, 48 h, read-out: GI; in short: as §1
M14 = assay: Growth inhibition of human M14 cells at 10 uM after 48 hrs by coulter counter analysis; conditions: M14, 48 h, read-out: GI; in short: as §1
OVCAR-5 = assay: Growth inhibition of human OVCAR5 cells at 10 uM after 48 hrs by coulter counter analysis; conditions: OVCAR-5, 48 h, read-out: GI; in short: as §1

Compound | inhibition of growth at 10 µM (NCI-H322M) [%] | inhibition of growth at 10 µM (T47D) [%] | inhibition of growth at 10 µM (UACC-257) [%] | inhibition of growth at 10 µM (SK-MEL-5) [%] | inhibition of growth at 10 µM (ACHN) [%] | inhibition of growth at 10 µM (EKVX) [%] | inhibition of growth at 10 µM (NCI-H522) [%] | inhibition of growth at 10 µM (UACC-62) [%] | inhibition of growth at 10 µM (NCI-H23) [%] | inhibition of growth at 10 µM (TK-10) [%] | inhibition of growth at 10 µM (KM12) [%] | inhibition of growth at 10 µM (SNB-75) [%] | inhibition of growth at 10 µM (OVCAR-4) [%] | inhibition of growth at 10 µM (SR) [%] | inhibition of growth at 10 µM (SK-MEL-2) [%] | inhibition of growth at 10 µM (OVCAR-8) [%] | inhibition of growth at 10 µM (SK-OV-3) [%] | inhibition of growth at 10 µM (MCF7) [%] | inhibition of growth at 10 µM (HCT-116) [%] | inhibition of growth at 10 µM (NCI-H226) [%] | also measured
CCOC(=O)c1sc(NC(=O)C(C)N2CCCCC2)nc1C (stereo not given) | < 10 | < 10 | < 10 | < 10 | < 10 | < 10 | < 10 | < 10 | < 10 | < 10 | < 10 | < 10 | < 10 | < 10 | < 10 | < 10 | < 10 | < 10 | < 10 | < 10 | inhibition of growth at 10 µM (MOLT-4): < 10%; inhibition of growth at 10 µM (HOP-62): < 10%; inhibition of growth at 10 µM (SF-295): < 10%; inhibition of growth at 10 µM (MDA-MB-435): < 10%; inhibition of growth at 10 µM (MDA-MB-231): < 10%; inhibition of growth at 10 µM (M14): < 10%; inhibition of growth at 10 µM (OVCAR-5): < 10%
CC(C(=O)Nc1nccs1)N1CCN(c2ccccc2)CC1 (stereo not given) | < 10 | < 10 | < 10 | < 10 | < 10 | < 10 | < 10 | < 10 | < 10 | < 10 | < 10 | < 10 | < 10 | < 10 | < 10 | < 10 | < 10 | < 10 | < 10 | < 10 | inhibition of growth at 10 µM (MOLT-4): < 10%; inhibition of growth at 10 µM (HOP-62): < 10%; inhibition of growth at 10 µM (SF-295): < 10%; inhibition of growth at 10 µM (MDA-MB-435): < 10%; inhibition of growth at 10 µM (MDA-MB-231): < 10%; inhibition of growth at 10 µM (M14): < 10%; inhibition of growth at 10 µM (OVCAR-5): < 10%
Cc1csc(NC(=O)C(C)N2CCN(c3ccccc3)CC2)n1 (stereo not given) | < 10 | < 10 | < 10 | < 10 | < 10 | < 10 | < 10 | < 10 | < 10 | < 10 | < 10 | 24 | < 10 | < 10 | < 10 | < 10 | < 10 | < 10 | < 10 | 11.7 | inhibition of growth at 10 µM (MOLT-4): < 10%; inhibition of growth at 10 µM (HOP-62): < 10%; inhibition of growth at 10 µM (SF-295): < 10%; inhibition of growth at 10 µM (MDA-MB-435): < 10%; inhibition of growth at 10 µM (MDA-MB-231): < 10%; inhibition of growth at 10 µM (M14): < 10%; inhibition of growth at 10 µM (OVCAR-5): < 10%
Cc1csc(NC(=O)C(C)N2CCN(C)CC2)n1 (stereo not given) | < 10 | < 10 | < 10 | 11.3 | < 10 | < 10 | 66.3 | 24 | 19.8 | < 10 | < 10 | < 10 | 16.2 | < 10 | < 10 | < 10 | < 10 | 35.6 | 30.1 | < 10 | inhibition of growth at 10 µM (MOLT-4): 12.1%; inhibition of growth at 10 µM (HOP-62): 10.9%; inhibition of growth at 10 µM (SF-295): < 10%; inhibition of growth at 10 µM (MDA-MB-435): 11.2%; inhibition of growth at 10 µM (MDA-MB-231): 13.3%; inhibition of growth at 10 µM (M14): 25.5%; inhibition of growth at 10 µM (OVCAR-5): < 10%
CCOC(=O)c1sc(NC(=O)C(C)N2CCN(C)CC2)nc1C (stereo not given) | < 10 | < 10 | < 10 | < 10 | < 10 | < 10 | < 10 | < 10 | < 10 | < 10 | < 10 | < 10 | < 10 | < 10 | < 10 | < 10 | < 10 | < 10 | < 10 | < 10 | inhibition of growth at 10 µM (MOLT-4): < 10%; inhibition of growth at 10 µM (HOP-62): < 10%; inhibition of growth at 10 µM (SF-295): < 10%; inhibition of growth at 10 µM (MDA-MB-435): < 10%; inhibition of growth at 10 µM (MDA-MB-231): < 10%; inhibition of growth at 10 µM (M14): < 10%; inhibition of growth at 10 µM (OVCAR-5): < 10%
